Lung fibro prol: blocks proliferation of human lung fibroblasts; LL 47 human lung fibroblast viability, ATP luminescence; hits give low values; viability, % at 10 µM; 85,000 compounds, 1.1% hits; AID 719;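 active = viability at or below 50% in the single dose screen; inactive = viability above 50%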;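 note: compound exposure lasted 72 h before the ATP readout; 100% = median luminescence of untreated cell-only wells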
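Assay system: human lung fibroblast line LL 47, low passage. Input: 1,150 fibroblasts seeded per well. Times: overnight cell rest, 72 h compound treatment at 37 °C. Evaluation: % viability of median cell-only signal. Technique: luminescent ATP detection, CellTiter-Glo. Control set: cell-only wells, no compound.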
bCat KO growth: beta-catenin-lacking colon tumor cell growth suppression | HCT116 beta-catenin knockout viability, CellTiter-Glo, 60 h; hits give low values | viability, % at 10 µM | 140,000 compounds, 1.5% hits | AID 818;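 active = viability at or under a set limit, the compound median less 4 SD, cut at about 6% in these data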;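 note: 0% = Hyamine 1622 control at 20 µM and 100% = untreated cell control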
HUVEC inhibit: human endothelial cell proliferation inhibition; HUVEC proliferation, CellTiter-Glo luminescence, 72 h; hits give low values; viability, % at 10 µM (by protocol); 86,000 compounds, 1.1% hits;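 active = viability at or below 30%; inactive = viability above 30%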;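 note: 100% = median luminescence of DMSO-only cell control wells on each plate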
HCT116 PTEN-null: PTEN-deleted cell growth suppression; HCT116 PTEN-null viability, CellTiter-Glo, 60 h; hits give low values; viability, % at 10 µM; 140,000 compounds, 1.2% hits; AID 827;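 active = viability at or below a set limit, 4 SD under the median of all tested compounds, cut at about 3.7% in these data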;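 note: PTEN knockout HCT116 line with beta catenin targeted HCT116 as companion control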
H69AR inhibit: blocks growth of human H69AR lung tumor cells; 85,000 compounds, 6% hits; viability, % at 10 µM; H69AR lung tumor viability, ATP luminescence, 72 h; hits give low values;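 active = viability at or below 40%; inactive = viability above 40%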;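 note: multidrug resistant small cell line overexpressing MRP-1 efflux transporter; 100% = mean luminescence of untreated control wells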
* = called active by the depositor; nt = no result given. This is one part of a sample in which hits are shown more often than they occur.

SMILES	Lung fibro prol	bCat KO growth	HUVEC inhibit	HCT116 PTEN-null	H69AR inhibit
O=C1c2[nH]nc(-c3ccccc3O)c2C(c2cccc(O)c2)N1Cc1ccco1 (configuration not stated)	89.0	93.0	82.0	73.6	38.1*
O=C(c1ccc2c(=O)n(CC3CCCO3)c(=S)[nH]c2c1)N1CCN(c2ccccc2)CC1 (configuration not stated)	97.3	1.1*	107.8	1.5*	70.1
CCc1ccc(N(CC(=O)Nc2ccccc2C(=O)N2CCOCC2)S(C)(=O)=O)cc1	nt	94.5	nt	101.3	nt
O=C(COc1ccc(Cl)cc1)N/N=C/CCc1ccccc1	nt	104.7	nt	102.7	nt
Cc1ccccc1CSCC(Nc1ccc(C(=O)O)cc1[N+](=O)[O-])C(=O)O (configuration not stated)	108.2	61.7	108.2	77.5	103.9
Cc1ccc(NC(=O)c2c(Cl)n(C)c3ccccc23)cc1	nt	67.5	nt	56.1	nt
O=C(COC(=O)c1cccc(NS(=O)(=O)/C=C/c2ccccc2)c1)Nc1ccccc1OC(F)F	nt	95.1	nt	94.7	nt
Cc1ccc2cc(CN(CC3CCCO3)S(=O)(=O)c3c(C)ccc4nsnc34)c(=O)[nH]c2c1 (configuration not stated)	89.2	82.8	107.1	101.8	82.3
CCCCn1c(CN2CCN(c3cccc(Cl)c3)CC2)nc2c1c(=O)[nH]c(=O)n2C	49.4*	17.9	50.5	23.6	19.4*
COc1ccc(-c2[nH]ncc2-c2cnn(-c3ccccc3)c2)c(O)c1	nt	74.2	nt	75.2	nt
COc1ccc(S(=O)(=O)Nc2ccccc2C(F)(F)F)cc1	102.1	102.9	93.4	93.2	89.1
CCOC(=O)c1nc(S(C)(=O)=O)ncc1N1CCOCC1	97.0	86.0	92.7	88.2	91.0
Cc1cccc(C)c1OCc1nnc(SCC(=O)Nc2nccs2)n1-c1ccccc1	87.0	80.5	61.8	84.8	19.7*
COc1cccc(-c2nn[nH]n2)c1O	nt	99.8	nt	91.0	nt
O=c1c2sccc2n(Cc2cccc(F)c2)c(=O)n1-c1ccc(F)cc1	nt	86.6	nt	94.7	nt
Cc1cc(Cl)ccc1NC(=S)NCCC(c1ccccc1)c1ccccc1	nt	82.9	nt	78.0	nt
Cc1c(C(=O)OC2CCCC2)[nH]c2c1C(=O)CC(c1ccco1)C2 (configuration not stated)	55.3	10.2	32.3	11.6	28.2*
Cc1ccc2[nH]c(=O)c(CN(CCCN(C)C)C(=O)Nc3ccc(Cl)cc3)cc2c1	63.7	15.4	61.6	16.1	3.0*
COc1cccc(N(C(=O)CCl)C(C(=O)NCCc2ccccc2)c2cccs2)c1 (configuration not stated)	nt	2.4*	nt	1.2*	nt
O=C(Cn1ncc(Cl)c(Cl)c1=O)N1CCN(S(=O)(=O)c2ccc3ccccc3c2)CC1	nt	1.1*	nt	1.1*	nt
C#CC(=O)N(c1cc(OC)ccc1OC)C(C(=O)NC1CCCC1)c1cccs1 (configuration not stated)	nt	0.7*	nt	1.0*	nt
COc1cc(/C=C/C(=O)c2ccc(O)cc2)ccc1OCC#N	nt	2.7*	nt	1.7*	nt
COc1ccc(/C=C2/CCc3ccccc3C2=O)cc1CN1CCOCC1	nt	20.5	nt	31.7	nt
Cc1cc(C)c(C(=O)c2ccc(C(=O)N(C(C)C)C(C)C)cc2)c(C)c1	83.7	75.2	92.2	73.3	23.9*
COc1ccc(N=C2SC(C(=O)Nc3ccc(OC)cc3)CC(=O)N2CCN2CCOCC2)cc1 (configuration not stated)	nt	91.3	nt	92.2	nt
SMILES	Lung fibro prol	bCat KO growth	HUVEC inhibit	HCT116 PTEN-null	H69AR inhibit
CC(=O)Cc1nsc(NC(=O)c2ccc(-c3ccc(Cl)cc3Cl)o2)n1	98.6	102.1	69.8	108.1	42.8
COc1ccc(Cc2nc(C(=O)Nc3ccc(Cl)cc3)cs2)cc1	111.5	67.7	21.4*	85.1	100.1
C=C(C)COc1ccc(-c2[nH]ncc2Oc2ccccc2OCC)c(O)c1	56.0	56.2	27.3*	50.4	nt
O=[N+]([O-])/C=C/c1c(OCc2ccccc2)ccc2ccccc12	7.6*	1.9*	26.8*	2.5*	2.8*
COc1cc(C(=O)Nc2nccs2)ccc1OCc1c(C)noc1C	99.4	89.8	96.6	83.3	83.6
Cc1ccc(NC(=O)c2sc(Cl)nc2C)c(C)c1	nt	100.4	nt	102.8	nt
CC(C)(C)NC(=O)c1cccc(NC(=O)c2ccco2)c1	107.5	102.3	107.1	91.7	63.1
Cc1ccc(C2NC(=O)NC(O)(C(F)(F)F)C2C(=O)c2cccs2)o1 (configuration not stated)	98.4	95.5	16.9*	95.5	103.8
CCc1ccc2[nH]c(=O)c(CN(Cc3ccccc3)Cc3nnnn3Cc3ccco3)cc2c1	92.3	79.1	82.3	62.3	20.7*
COc1ccc(Cc2nc(-c3ccc(NC(=O)c4cccnc4)cc3)no2)cc1	102.1	94.9	120.2	97.9	6.0*
CCOC(=O)c1c(NC(=O)Cn2c(C)nc3ccccc32)sc2c1CCC2	68.8	96.4	82.7	88.3	35.9*
CC1=C(C(=O)Nc2ccccc2)C(c2cccc([N+](=O)[O-])c2)Nc2nc3ccccc3n21 (configuration not stated)	96.5	70.4	91.2	69.9	34.6*
COc1cc(C2Sc3ccccc3NC3=C2C(=O)OC3)cc(OC)c1OC (configuration not stated)	80.8	65.0	72.2	49.5	14.5*
c1ccc(-n2ncc3c(N4CCN(c5ccccn5)CC4)nc(N4CCOCC4)nc32)cc1	95.4	nt	53.7	nt	27.7*
CCOC(=O)c1cc2sccc2n1CC(=O)N1c2ccccc2CC1C (configuration not stated)	68.8	49.5	11.6*	11.0	4.7*
C/C(=C\C(=O)c1ccncc1)Nc1ccccc1O	93.7	55.8	108.2	40.3	23.3*
N#CC1=C(N)C(C#N)(C#N)[C@H](c2cccnc2)[C@H]2CN(C(=O)OCc3ccccc3)CC=C12	nt	60.8	nt	73.2	nt
O=C(CN1C(=O)CCC1=O)Nc1ccc(Br)cc1	102.1	90.5	88.1	95.2	39.5*
Cn1ncc(N=Cc2ccccc2O)c1C(=O)Nc1ccccc1	104.7	96.0	97.9	nt	36.8*
C=CCn1c(CCNC(=O)c2cccs2)nnc1SCC(=O)Nc1cccc(F)c1	97.8	92.5	93.2	84.1	92.0
O=C(CCl)N(c1ccccc1)c1c[nH]c2ccccc12	1.7*	1.9*	6.9*	1.3*	0.4*
CC(C)OC(=O)c1c2nc3ccccc3nc2n2c1[nH]c(=O)c1ccccc12	63.1	23.9	64.6	31.5	33.1*
O=C(Cc1ccccc1)N/N=C/c1ccc([N+](=O)[O-])s1	nt	1.4*	nt	1.0*	nt
O=C(N/N=C/c1sc2ccccc2c1O)c1cccc2ccccc12	nt	4.1*	nt	4.3	nt
CCCn1c(C)nc2c(c1=O)c1nc3ccccc3nc1n2CCC1=CCCCC1	85.5	20.7	73.3	15.1	12.8*

Screening results deposited in PubChem by SRMLSC.
